In ChEMBL document CHEMBL1134654, “Alpha-amino acid phenolic ester derivatives: novel water-soluble general anesthetic agents which allosterically modulate GABA(A) receptors” (J Med Chem, 2001):

Key:
[1] = tested on: Mus musculus; experiment: Loss of righting reflex following i.v. administration in mice.; type: functional
Outline: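 Male MF-1 mice in groups of eight given compound in saline iv via lateral tail vein over 10 s (10 mL/kg). Doses on a umol/kg scale, extra doses added to narrow range. Animals boxed separately; loss of righting reflex lasting ≥30 s scored. HD50 with 95% confidence limits by probit analysis.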

[2] = target: GABA-A receptor; anion channel (Rattus norvegicus) (UniProt O09028+P15431+P18506+P18508+P19969+P20236+P23574+P23576+P28471+P28473+P30191+P62813+P63079+P63138+Q91ZM7+Q9ES14); experiment: Ability to inhibit [35S]t-butyl-bicyclophosphorothionate binding by 50% to rat whole brain membrane; type: tissue-based
Outline: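 Male Wistar rat whole-brain membranes, washed with four freeze–thaw cycles. 100 ug membrane protein incubated with [35S]TBPS (2 nM final) in 20 mM KH2PO4/200 mM KCl, pH 7.4, containing GABA 600 nM final. Incubated 150 min at about 22 °C on shaker; vacuum filtration through GF/B filters; scintillation counting. Nonspecific binding with 200 uM picrotoxin. Reported as IC50, mean ± SEM.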

[3] = target: T1, GABA-A receptor; alpha-1/beta-3/gamma-2 (Homo sapiens, UniProt P14867+P18507+P28472); experiment: GABA-modulatory action compound was evaluated on Oocytes expressing recombinant human alpha-1-beta-3-gamma-2L GABA A receptor at concentrations of >=100 micro<M; type: protein-complex assay
T1 sequence (P14867 whole entry): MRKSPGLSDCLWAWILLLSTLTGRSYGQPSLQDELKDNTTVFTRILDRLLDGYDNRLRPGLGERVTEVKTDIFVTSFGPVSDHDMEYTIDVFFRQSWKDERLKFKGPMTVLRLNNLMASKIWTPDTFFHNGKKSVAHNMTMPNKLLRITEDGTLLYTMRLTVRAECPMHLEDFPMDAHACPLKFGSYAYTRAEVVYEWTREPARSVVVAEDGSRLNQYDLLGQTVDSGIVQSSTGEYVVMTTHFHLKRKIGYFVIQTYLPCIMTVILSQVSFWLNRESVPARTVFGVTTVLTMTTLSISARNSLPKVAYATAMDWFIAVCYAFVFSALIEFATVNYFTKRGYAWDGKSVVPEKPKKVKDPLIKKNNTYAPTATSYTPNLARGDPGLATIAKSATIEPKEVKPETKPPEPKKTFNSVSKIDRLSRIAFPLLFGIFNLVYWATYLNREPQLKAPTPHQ
T1 sequence (P18507 whole entry): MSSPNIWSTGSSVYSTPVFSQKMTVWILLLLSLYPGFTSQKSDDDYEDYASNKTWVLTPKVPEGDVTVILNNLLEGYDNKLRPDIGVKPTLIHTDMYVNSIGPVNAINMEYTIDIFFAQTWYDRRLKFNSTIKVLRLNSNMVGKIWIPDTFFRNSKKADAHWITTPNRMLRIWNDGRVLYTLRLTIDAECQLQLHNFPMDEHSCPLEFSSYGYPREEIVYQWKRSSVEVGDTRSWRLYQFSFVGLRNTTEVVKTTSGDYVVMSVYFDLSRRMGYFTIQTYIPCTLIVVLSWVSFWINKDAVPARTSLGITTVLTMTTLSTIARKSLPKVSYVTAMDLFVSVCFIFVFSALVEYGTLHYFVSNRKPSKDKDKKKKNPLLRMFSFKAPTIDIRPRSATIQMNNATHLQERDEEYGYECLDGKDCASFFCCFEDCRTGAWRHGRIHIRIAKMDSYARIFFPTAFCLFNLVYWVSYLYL
T1 sequence (P28472 whole entry): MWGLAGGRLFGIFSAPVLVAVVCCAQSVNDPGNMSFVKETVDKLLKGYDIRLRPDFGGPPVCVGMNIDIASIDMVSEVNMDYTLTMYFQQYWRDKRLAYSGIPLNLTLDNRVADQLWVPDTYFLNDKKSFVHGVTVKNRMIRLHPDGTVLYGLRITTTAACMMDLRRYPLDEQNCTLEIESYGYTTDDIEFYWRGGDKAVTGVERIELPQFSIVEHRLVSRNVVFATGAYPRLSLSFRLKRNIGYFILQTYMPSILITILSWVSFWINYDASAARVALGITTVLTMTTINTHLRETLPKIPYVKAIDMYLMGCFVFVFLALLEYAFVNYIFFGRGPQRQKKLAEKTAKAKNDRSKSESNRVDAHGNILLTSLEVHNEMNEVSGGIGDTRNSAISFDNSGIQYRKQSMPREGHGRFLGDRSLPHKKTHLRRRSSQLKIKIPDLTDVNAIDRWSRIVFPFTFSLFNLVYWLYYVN
Outline: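 Oocytes expressing human α1β3γ2L receptors, used 2–12 days after cRNA injection, were recorded with two electrodes at 18–22 °C. […] Compound was preapplied 30–60 s, then co-applied with EC10 GABA. Peak current was read manually; EC50 came from the fitted curve; mean ± s.e.mean.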

[4] = target: T1, GABA-A receptor; alpha-1/beta-3/gamma-2; experiment: GABA-mimetic action on Oocytes expressing human alpha-1-beta-3-gamma-2L GABA-A receptor subunits at >=100 uM

For `COc1cccc(OC)c1OC(=O)C(c1ccccc1)N1CCOCC1` (stereo not drawn), the HD50 [1] was 39.6 µmol/kg and the TBPS IC50 [2] was 66 µM.
In the case of `CC(C)c1cccc(C(C)C)c1OC(=O)CN1CCOCC1`, the HD50 [1] is reported as 98.1 µmol/kg.
`CC[C@H](C(=O)Oc1c(OC)cc(C)cc1OC)N(CCOC)CCOC` [ORG-24447] was tested, and the HD50 [1] was 18 µmol/kg, the TBPS IC50 [2] was 16 µM and the EC50 [3] was 10 µM.
For `CCC(C(=O)Oc1c(OC)cccc1OC)N1CCOCC1` (stereo not drawn), the HD50 [1] was 38 µmol/kg and the TBPS IC50 [2] was > 10 µM.
In the case of `COc1cccc(OC)c1C(=O)OCCN1CCc2ccccc2C1`, the HD50 [1] is reported as 19 µmol/kg and the TBPS IC50 [2] is reported as > 30 µM.
For `CC(C)c1cccc(C(C)C)c1O` [PROPOFOL], the EC50 [4] was 50 µM and the EC50 [3] was 4.1 µM.
With `COc1cccc(OC)c1OC(=O)[C@@H](C)N1CCc2ccccc2C1` the HD50 [1] was 20.7 µmol/kg, the TBPS IC50 [2] was 3.3 µM and the EC50 [3] was 4.1 µM.
In the case of `COc1cccc(OC)c1NC(=O)[C@@H](C)N1CCc2ccccc2C1`, the HD50 [1] is reported as 44.1 µmol/kg and the TBPS IC50 [2] is reported as > 10 µM.
In the case of `COc1cccc(OC)c1C(=O)NCCN1CCc2ccccc2C1`, the HD50 [1] is reported as 45.7 µmol/kg and the TBPS IC50 [2] is reported as > 100 µM.
Work on `CCCC(C(=O)Oc1c(OC)cccc1OC)N(CCOC)CCOC` (stereo not drawn) yielded an HD50 [1] of 12.4 µmol/kg and a TBPS IC50 [2] of 7.7 µM.
For `COc1cccc(OC)c1OC(=O)[C@H](C)N1CCc2ccccc2C1`, the HD50 [1] was 82.6 µmol/kg, the TBPS IC50 [2] was 23.8 µM and the EC50 [3] was > 100 µM.
Molecule `CCC[C@H](C(=O)Oc1c(OC)cccc1OC)N(CCOC)CCOC` has an HD50 [1] of 7.3 µmol/kg and a TBPS IC50 [2] of 3.2 µM.
In the case of `CCCCC(C(=O)Oc1c(OC)cccc1OC)N(CCOC)CCOC` (stereo not drawn), the HD50 [1] is reported as 11 µmol/kg and the TBPS IC50 [2] is reported as 1.6 µM.
Molecule `CCC(C(=O)Oc1c(OC)cc(C)cc1OC)N(CCOC)CCOC` (stereo not drawn) has an HD50 [1] of 21.7 µmol/kg and a TBPS IC50 [2] of 29.3 µM.
Work on `CCC(C(=O)Oc1c(OC)cc(C)cc1OC)N1CCOCC1` (stereo not drawn) yielded an HD50 [1] of 68.1 µmol/kg.
`COc1cc(C)cc(OC)c1OC(=O)C(C)(C)N1CCOCC1` was tested, and the HD50 [1] was 53.8 µmol/kg and the TBPS IC50 [2] was > 10 µM.
In the case of `COc1cccc(OC)c1OC(=O)[C@@H](C)N1CCOCC1.Cl`, the HD50 [1] is reported as 85.9 µmol/kg, the TBPS IC50 [2] is reported as > 100 µM and the EC50 [3] is reported as 198 µM.
For `COCCN(CCOC)C(C(=O)Oc1c(OC)cccc1OC)C(C)C` (stereo not drawn), the HD50 [1] was 26.9 µmol/kg and the TBPS IC50 [2] was > 10 µM.
Molecule `CC[C@H](C(=O)Oc1c(OC)cccc1OC)N(CCOC)CCOC` has a TBPS IC50 [2] of 7.4 µM.
With `CCC(C(=O)Oc1c(OC)cccc1OC)N(CCOC)CCOC` (stereo not drawn) the TBPS IC50 [2] was 24.3 µM.
`COc1cccc(OC)c1OC(=O)C(C)N1CCc2ccccc2C1` (stereo not drawn) was tested, and the HD50 [1] was 33.2 µmol/kg, the TBPS IC50 [2] was 4.8 µM and the EC50 [3] was 5.5 µM.
